Publication PMC6055826 (Chemistry (Weinheim an Der Bergstrasse, Germany), 2018)

Assays:
[1] = Bidirectional Caco2 permeability assay, 24-well format; format: in vitro ADME; conditions: human, Caco-2
Procedure, shortened: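 Caco-2 monolayers run bidirectionally in a 24-well format, measuring apparent permeability both apical-to-basolateral (A-B) and basolateral-to-apical (B-A). Efflux ratio calculated as Papp B-A divided by Papp A-B.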

[2] = logD by reversed-phase HPLC; format: physicochemical; conditions: pH 7.5
[3] = system: freshly harvested rat hepatocytes (rHep); experiment: Metabolic stability assay, freshly harvested rat hepatocytes; format: in vitro ADME; conditions: predicted maximum oral bioavailability
Procedure, shortened: (§1)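 Metabolic stability measured in vitro in pooled liver microsomes (human, rat or mouse) or freshly harvested rat hepatocytes.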

[4] = Hydrolytic stability; format: physicochemical; conditions: for Recovery [%] (pH): 24 hours with stirring
Procedure, shortened: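 Test compound stirred for 24 hours in buffer at each of three pH values: pH 1 in HCl buffer, pH 7 in phosphate-buffered saline, and pH 10 in sodium borate buffer. Stability expressed as recovery of test compound.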

[5] = Metabolic stability assay, pooled human liver microsomes; format: in vitro ADME; conditions: predicted maximum oral bioavailability
Procedure, shortened: as §1

[6] = Metabolic stability assay, pooled rat liver microsomes; format: in vitro ADME; conditions: predicted maximum oral bioavailability
Procedure, shortened: as §1

[7] = Metabolic stability assay, pooled mouse liver microsomes; format: in vitro ADME; conditions: predicted maximum oral bioavailability
Procedure, shortened: as §1

[8] = pH 7 (phosphate-buffered saline)

| Compound | Papp A→B [1] [×10⁻⁶ cm/s] | efflux ratio [1] | chromatographic logD [2] | F max rHep [%] [3] [%] | Recovery [%] (pH) ([4]; pH 1 (HCl buffer)) | Recovery [%] (pH) [4, 8] | Recovery [%] (pH) ([4]; pH 10 (sodium borate buffer)) | F max (h/r/m)-LMs [%] ([5]; listed as C00021) | F max (h/r/m)-LMs [%] [6] [%] | F max (h/r/m)-LMs [%] [7] [%] | F max (h/r/m)-LMs [%] [5] [%] | hydrolytic stability (in words) ([4]; after 24 hours with stirring at pH 1, 7 and 10) | F max (h/r/m)-LMs [%] ([5]; listed as C00015) |
| --- | --- | --- | --- | --- | --- | --- | --- | --- | --- | --- | --- | --- | --- |
| O=S(=Nc1cccc(F)c1)(c1ccccc1)N1CCCCC1 (centres unmarked) [2 bc] | 25.2 | 0.45 | 4.3 | 2.1 | 100 (1) 100 (7) 100 (10) % | 100 (1) 100 (7) 100 (10) % | 100 (1) 100 (7) 100 (10) % | 8.3 | 0.5 | 16 | – | – | – |
| CN=S(=O)(c1ccccc1)N1CCCCC1 (centres unmarked) [2 cm] | 40.4 | 0.57 | 2.4 | 19 | 100 (1) 100 (7) 100 (10) % | 100 (1) 100 (7) 100 (10) % | 100 (1) 100 (7) 100 (10) % | – | 18 | 47 | 84 | – | – |
| O=S(=NC(F)(F)F)(c1ccccc1)N1CCCCC1 (centres unmarked) [2 cs, 1‐[S‐Phenyl‐N‐(trifluoromethyl)sulfonimidoyl]piperidine] | 19.2 | 0.7 | 3.7 | 6.8 | 56% | 100% | 91% | – | 10 | 9.3 | 19 | signs of hydrolysis at pH 1 and 10 | – |
| CS(=O)(=O)N=S(=O)(c1ccccc1)N1CCCCC1 (centres unmarked) [2 ea, N‐[Oxo(phenyl)(piperidin‐1‐yl)‐λ^6‐sulfanylidene]methanesulfonamide] | 36.3 | 0.67 | 2 | 20 | 100 (1) 100 (7) 100 (10) % | 100 (1) 100 (7) 100 (10) % | 100 (1) 100 (7) 100 (10) % | – | 33 | 83 | – | – | 100 |
